Laboratory results reported in ChEMBL document CHEMBL4396871, “Leveraging a Low-Affinity Diazaspiro Orthosteric Fragment to Reduce Dopamine D3 Receptor (D3R) Ligand Promiscuity across Highly Conserved Aminergic G-Protein-Coupled Receptors (GPCRs)” (J Med Chem, 2019).
pEC50, pIC50, pKi: −log10 of the molar value.

Experiments:
[1] = biological target: Sodium-dependent dopamine transporter (Homo sapiens) (UniProt Q01959); assay: Displacement of [3H]-Win35428 from recombinant human DAT stably expressed in HEK cells at 10 uM measured after 90 mins by microbeta scintillation counting method relative to control; assay type: cell-based
Sequence of Sodium-dependent dopamine transporter (Homo sapiens) (Q01959 whole entry): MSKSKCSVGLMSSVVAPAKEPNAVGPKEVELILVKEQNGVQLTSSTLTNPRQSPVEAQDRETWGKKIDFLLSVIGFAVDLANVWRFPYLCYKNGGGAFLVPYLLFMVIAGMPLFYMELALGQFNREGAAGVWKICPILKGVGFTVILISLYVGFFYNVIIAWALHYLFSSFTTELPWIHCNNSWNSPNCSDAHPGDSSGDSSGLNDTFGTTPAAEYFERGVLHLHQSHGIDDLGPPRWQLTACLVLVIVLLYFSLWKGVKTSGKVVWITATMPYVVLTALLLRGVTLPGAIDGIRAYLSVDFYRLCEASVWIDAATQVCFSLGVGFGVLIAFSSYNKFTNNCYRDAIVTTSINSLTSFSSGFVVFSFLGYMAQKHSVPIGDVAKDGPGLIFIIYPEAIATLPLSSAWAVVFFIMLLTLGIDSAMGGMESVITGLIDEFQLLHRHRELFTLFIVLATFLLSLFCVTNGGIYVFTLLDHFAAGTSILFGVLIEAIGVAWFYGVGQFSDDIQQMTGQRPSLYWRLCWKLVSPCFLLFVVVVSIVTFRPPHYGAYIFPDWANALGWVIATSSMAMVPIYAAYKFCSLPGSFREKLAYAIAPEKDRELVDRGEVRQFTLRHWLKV
Procedure, shortened: (§1)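 Primary screen at 10 μM compound, expressed as % receptor inhibition, from at least three experiments.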

[2] = biological target: T1, D2 dopamine receptor (Homo sapiens, UniProt P14416); assay: Antagonist activity at recombinant human D2 receptor expressed in CHOK1 cells assessed as inhibition of quinpirole-induced beta arrestin2 recruitment preincubated for 30 mins followed by quinpirole addition and measured after 90 mins by coelenterazine-based beta-galactosidase reporter gene assay; assay type: cell-based
T1 sequence (P14416 whole entry): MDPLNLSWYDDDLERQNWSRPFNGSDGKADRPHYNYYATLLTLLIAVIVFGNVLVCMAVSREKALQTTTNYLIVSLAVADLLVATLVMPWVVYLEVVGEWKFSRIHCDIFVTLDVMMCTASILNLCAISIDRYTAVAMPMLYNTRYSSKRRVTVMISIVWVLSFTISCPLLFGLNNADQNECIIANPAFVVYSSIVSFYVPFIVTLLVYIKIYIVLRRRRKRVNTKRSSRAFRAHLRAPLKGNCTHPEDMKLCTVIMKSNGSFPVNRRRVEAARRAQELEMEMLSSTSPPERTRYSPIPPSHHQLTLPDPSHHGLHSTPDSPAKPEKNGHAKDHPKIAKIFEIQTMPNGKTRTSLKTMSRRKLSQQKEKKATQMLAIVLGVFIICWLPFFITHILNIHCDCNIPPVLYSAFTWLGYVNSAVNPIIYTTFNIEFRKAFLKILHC

[3] = biological target: 5-hydroxytryptamine receptor 3A (Homo sapiens) (UniProt P46098); assay: Displacement of [3H]-GR65630 from recombinant human 5HT3 receptor transiently expressed in HEKT cell membranes at 10 uM measured after 90 mins by microbeta scintillation counting method relative to control; procedure, shortened: as §1
Sequence of 5-hydroxytryptamine receptor 3A (Homo sapiens) (P46098 whole entry): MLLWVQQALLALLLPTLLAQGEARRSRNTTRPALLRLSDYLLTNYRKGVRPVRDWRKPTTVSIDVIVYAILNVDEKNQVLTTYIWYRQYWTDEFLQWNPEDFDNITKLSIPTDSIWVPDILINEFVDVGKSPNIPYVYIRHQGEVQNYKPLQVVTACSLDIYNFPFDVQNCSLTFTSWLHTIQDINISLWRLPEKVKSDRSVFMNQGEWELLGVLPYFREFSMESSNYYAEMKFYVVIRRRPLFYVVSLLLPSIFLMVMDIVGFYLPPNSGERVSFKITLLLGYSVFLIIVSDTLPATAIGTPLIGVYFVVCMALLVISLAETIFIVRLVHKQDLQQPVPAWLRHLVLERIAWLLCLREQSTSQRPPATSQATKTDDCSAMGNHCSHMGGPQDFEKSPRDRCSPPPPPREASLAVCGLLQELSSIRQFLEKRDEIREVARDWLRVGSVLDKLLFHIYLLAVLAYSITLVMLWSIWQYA

[4] = biological target: T2, D(3) dopamine receptor (Homo sapiens, UniProt P35462); assay: Displacement of [3H]N-methylspiperone from D3 receptor (unknown origin) measured after 90 mins by microbeta scintillation counting method relative to control
T2 sequence (P35462 whole entry): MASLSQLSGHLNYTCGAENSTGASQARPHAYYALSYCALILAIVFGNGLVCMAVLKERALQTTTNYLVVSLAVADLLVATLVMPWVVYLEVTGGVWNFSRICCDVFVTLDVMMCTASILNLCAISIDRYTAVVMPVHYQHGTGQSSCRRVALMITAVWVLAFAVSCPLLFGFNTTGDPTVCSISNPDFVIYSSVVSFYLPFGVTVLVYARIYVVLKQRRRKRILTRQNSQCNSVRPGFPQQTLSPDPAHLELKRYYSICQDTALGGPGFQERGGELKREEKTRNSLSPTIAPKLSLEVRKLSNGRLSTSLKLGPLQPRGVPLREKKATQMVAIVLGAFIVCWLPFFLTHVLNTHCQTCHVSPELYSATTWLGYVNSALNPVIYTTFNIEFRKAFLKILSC

[5] = biological target: Neuronal acetylcholine receptor; alpha4/beta4 (Homo sapiens) (UniProt P30926+P43681); assay: Displacement of [3H]-epibatidine from recombinant human alpha4beta4 nACHR stably expressed in HEK cells at 10 uM measured after 90 mins by microbeta scintillation counting method relative to control; assay type: cell-based; procedure, shortened: as §1
[6] = biological target: Alpha-1B adrenergic receptor (Homo sapiens, UniProt P35368); assay: Displacement of [3H]-prazosin from recombinant human alpha1B adrenergic receptor transiently expressed in HEKT cells measured after 90 mins by microbeta scintillation counting method; assay type: cell-based
[7] = biological target: Beta-1 adrenergic receptor (Homo sapiens) (UniProt P08588); assay: Displacement of [125I]-pindolol from recombinant human beta1 adrenergic stably expressed in CHO Flp-In cells at 10 uM measured after 90 mins by microbeta scintillation counting method relative to control; assay type: cell-based; procedure, shortened: as §1
[8] = biological target: 5-hydroxytryptamine receptor 6 (Homo sapiens) (UniProt P50406); assay: Displacement of [3H]-LSD from recombinant human 5HT6 receptor stably expressed in HEK cell membranes at 10 uM measured after 90 mins by microbeta scintillation counting method relative to control; procedure, shortened: as §1
Sequence of 5-hydroxytryptamine receptor 6 (Homo sapiens) (P50406 whole entry): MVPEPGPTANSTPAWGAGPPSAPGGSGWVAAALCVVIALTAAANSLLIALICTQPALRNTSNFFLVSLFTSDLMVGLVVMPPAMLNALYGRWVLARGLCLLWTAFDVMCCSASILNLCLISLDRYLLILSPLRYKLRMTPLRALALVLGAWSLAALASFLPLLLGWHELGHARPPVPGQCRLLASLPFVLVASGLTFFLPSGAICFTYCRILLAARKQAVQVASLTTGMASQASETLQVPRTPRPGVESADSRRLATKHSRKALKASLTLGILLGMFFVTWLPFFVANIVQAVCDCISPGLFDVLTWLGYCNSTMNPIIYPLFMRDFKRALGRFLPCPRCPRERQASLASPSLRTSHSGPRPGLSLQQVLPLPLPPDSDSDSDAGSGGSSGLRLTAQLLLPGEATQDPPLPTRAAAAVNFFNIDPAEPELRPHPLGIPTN

[9] = biological target: Nicotinic acetylcholine receptor alpha2/beta4 (Homo sapiens) (UniProt P02708+P30926); assay: Displacement of [3H]-epibatidine from recombinant human alpha2beta4 nACHR stably expressed in HEK cells at 10 uM measured after 90 mins by microbeta scintillation counting method relative to control; assay type: cell-based; procedure, shortened: as §1
[10] = biological target: T2, D(3) dopamine receptor; assay: Antagonist activity at recombinant human D3 receptor expressed in CHOK1 cells assessed as inhibition of dopamine-induced beta arrestin2 recruitment preincubated for 30 mins followed by dopamine addition and measured after 90 mins by coelenterazine-based beta-galactosidase reporter gene assay; assay type: cell-based
[11] = biological target: Mu-type opioid receptor (Homo sapiens) (UniProt P35372); assay: Displacement of [3H]-DAMGO from human MOR stably expressed in HEK cell membranes at 10 uM after 90 mins by microbeta scintillation counting method relative to control; procedure, shortened: as §1
[12] = biological target: Histamine H2 receptor (Homo sapiens, UniProt P25021); assay: Displacement of [125I]-Iodo-aminopotentidine from human histamine H2 receptor expressed in stable HEK cells after 90 mins by microbeta scintillation counting method; assay type: cell-based
Sequence of Histamine H2 receptor (P25021 whole entry): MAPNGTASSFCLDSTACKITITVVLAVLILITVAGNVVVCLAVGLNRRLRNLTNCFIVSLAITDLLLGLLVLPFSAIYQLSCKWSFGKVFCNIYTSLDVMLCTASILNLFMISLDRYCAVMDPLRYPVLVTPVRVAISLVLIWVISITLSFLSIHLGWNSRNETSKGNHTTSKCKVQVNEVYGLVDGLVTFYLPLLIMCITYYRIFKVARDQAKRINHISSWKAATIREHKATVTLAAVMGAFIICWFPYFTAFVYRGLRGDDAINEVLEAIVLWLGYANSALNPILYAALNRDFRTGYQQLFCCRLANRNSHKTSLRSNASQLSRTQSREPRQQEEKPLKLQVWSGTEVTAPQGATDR

[13] = biological target: Nicotinic acetylcholine receptor alpha2/beta2 (Homo sapiens) (UniProt P02708+P17787); assay: Displacement of [3H]-epibatidine from recombinant human alpha2beta2 nACHR stably expressed in HEK cells at 10 uM measured after 90 mins by microbeta scintillation counting method relative to control; assay type: cell-based; procedure, shortened: as §1
[14] = biological target: Histamine H1 receptor (Homo sapiens, UniProt P35367); assay: Displacement of [3H]-pyrilamine from recombinant human H1 receptor stably expressed in HEK cell membranes measured after 90 mins by microbeta scintillation counting method
[15] = biological target: Neuronal acetylcholine receptor; alpha4/beta2 (Homo sapiens) (UniProt P17787+P43681); assay: Displacement of [3H]-epibatidine from recombinant human alpha4beta2 nACHR stably expressed in HEK cells at 10 uM measured after 90 mins by microbeta scintillation counting method relative to control; assay type: cell-based; procedure, shortened: as §1
[16] = biological target: Kappa-type opioid receptor (Homo sapiens) (UniProt P41145); assay: Displacement of [3H]-U69593 from KOR (unknown origin) at 10 uM after 90 mins by microbeta scintillation counting method relative to control; procedure, shortened: as §1
Sequence of Kappa-type opioid receptor (Homo sapiens) (P41145 whole entry): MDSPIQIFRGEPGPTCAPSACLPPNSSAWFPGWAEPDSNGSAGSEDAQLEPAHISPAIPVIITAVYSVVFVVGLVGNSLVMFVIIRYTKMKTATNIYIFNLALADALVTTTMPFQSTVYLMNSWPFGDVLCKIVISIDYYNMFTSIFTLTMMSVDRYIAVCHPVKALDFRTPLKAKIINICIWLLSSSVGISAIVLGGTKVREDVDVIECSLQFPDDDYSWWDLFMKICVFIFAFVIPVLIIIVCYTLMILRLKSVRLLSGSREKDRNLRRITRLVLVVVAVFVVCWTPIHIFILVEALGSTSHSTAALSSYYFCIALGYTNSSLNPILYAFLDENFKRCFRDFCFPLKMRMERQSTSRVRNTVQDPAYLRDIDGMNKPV

[17] = biological target: 5-hydroxytryptamine receptor 1A (Homo sapiens, UniProt P08908); assay: Displacement of [3H]-Way100635 from recombinant human 5HT1A receptor transiently expressed in CHO cell membranes measured after 90 mins by microbeta scintillation counting method
Sequence of 5-hydroxytryptamine receptor 1A (P08908 whole entry): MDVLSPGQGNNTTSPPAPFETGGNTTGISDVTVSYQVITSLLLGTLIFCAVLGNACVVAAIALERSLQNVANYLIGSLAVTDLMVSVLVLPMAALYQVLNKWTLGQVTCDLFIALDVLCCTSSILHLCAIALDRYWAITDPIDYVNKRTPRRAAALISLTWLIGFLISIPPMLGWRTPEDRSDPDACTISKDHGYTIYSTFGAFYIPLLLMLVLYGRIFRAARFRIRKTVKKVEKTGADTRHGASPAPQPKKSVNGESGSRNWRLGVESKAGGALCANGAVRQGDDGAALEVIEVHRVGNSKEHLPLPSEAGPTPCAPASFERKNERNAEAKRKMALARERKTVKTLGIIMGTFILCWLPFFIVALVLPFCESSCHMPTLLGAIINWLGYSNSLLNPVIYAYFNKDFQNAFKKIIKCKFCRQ

[18] = biological target: D(1A) dopamine receptor (Homo sapiens, UniProt P21728); assay: Agonist activity at recombinant human D1 receptor expressed in CHOK1 cells assessed as induction of beta arrestin2 recruitment measured after 30 mins by coelenterazine-based beta-galactosidase reporter gene assay; assay type: cell-based
[19] = biological target: T2, D(3) dopamine receptor; assay: Agonist activity at recombinant human D3 receptor expressed in CHOK1 cells assessed as induction of beta arrestin2 recruitment measured after 30 mins by coelenterazine-based beta-galactosidase reporter gene assay; assay type: cell-based
[20] = biological target: Muscarinic acetylcholine receptor M5 (Homo sapiens) (UniProt P08912); assay: Displacement of [3H]-QNB/[3H]-NMS from human muscarinic M5 receptor expressed in stable CHO cells at 10 uM after 90 mins by microbeta scintillation counting method relative to control; assay type: cell-based; procedure, shortened: as §1
[21] = biological target: T1, D2 dopamine receptor; assay: Agonist activity at recombinant human D2 receptor expressed in CHOK1 cells assessed as induction of beta arrestin2 recruitment measured after 30 mins by coelenterazine-based beta-galactosidase reporter gene assay; assay type: ADME, cell-based
[22] = biological target: 5-hydroxytryptamine receptor 5A (Homo sapiens) (UniProt P47898); assay: Displacement of [3H]-LSD from recombinant human 5HT5A receptor stably expressed in Flp-In-CHO cell membranes at 10 uM measured after 90 mins by microbeta scintillation counting method relative to control; procedure, shortened: as §1
Sequence of 5-hydroxytryptamine receptor 5A (Homo sapiens) (P47898 whole entry): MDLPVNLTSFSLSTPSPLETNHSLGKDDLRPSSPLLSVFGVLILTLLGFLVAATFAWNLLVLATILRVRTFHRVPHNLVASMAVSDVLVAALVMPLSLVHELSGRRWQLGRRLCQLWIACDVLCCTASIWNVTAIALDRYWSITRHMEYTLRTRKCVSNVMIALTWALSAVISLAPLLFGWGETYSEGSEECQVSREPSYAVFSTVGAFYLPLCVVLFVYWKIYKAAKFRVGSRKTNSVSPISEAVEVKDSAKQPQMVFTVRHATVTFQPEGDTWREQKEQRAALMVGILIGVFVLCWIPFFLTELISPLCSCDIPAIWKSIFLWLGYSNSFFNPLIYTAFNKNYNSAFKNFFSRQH

[23] = biological target: Neuronal acetylcholine receptor; alpha3/beta2 (Homo sapiens) (UniProt P17787+P32297); assay: Displacement of [3H]-epibatidine from recombinant human alpha3beta2 nACHR stably expressed in HEK cells at 10 uM measured after 90 mins by microbeta scintillation counting method relative to control; assay type: cell-based; procedure, shortened: as §1
[24] = biological target: Alpha-1A adrenergic receptor (Homo sapiens, UniProt P35348); assay: Displacement of [3H]-prazosin from recombinant human alpha1A adrenergic receptor measured after 90 mins by microbeta scintillation counting method
[25] = biological target: Delta-type opioid receptor (Homo sapiens) (UniProt P41143); assay: Displacement of [3H]-DADLE from human DOR stably expressed in HEK cell membranes at 10 uM after 90 mins by microbeta scintillation counting method relative to control; procedure, shortened: as §1
Sequence of Delta-type opioid receptor (Homo sapiens) (P41143 whole entry): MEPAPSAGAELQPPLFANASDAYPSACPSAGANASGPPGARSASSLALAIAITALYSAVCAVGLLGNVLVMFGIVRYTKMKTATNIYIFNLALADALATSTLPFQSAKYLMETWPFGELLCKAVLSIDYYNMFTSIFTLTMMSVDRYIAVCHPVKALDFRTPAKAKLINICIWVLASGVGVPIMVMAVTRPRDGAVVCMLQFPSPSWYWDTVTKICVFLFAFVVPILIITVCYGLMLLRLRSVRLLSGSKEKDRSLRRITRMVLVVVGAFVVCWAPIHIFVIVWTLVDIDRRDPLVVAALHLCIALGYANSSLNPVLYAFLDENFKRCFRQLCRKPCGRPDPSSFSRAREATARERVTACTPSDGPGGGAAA

[26] = biological target: Beta-3 adrenergic receptor (Homo sapiens) (UniProt P13945); assay: Displacement of [3H]-CGP12177 from recombinant human beta3 adrenergic stably expressed in HEK Flp-In cells at 10 uM measured after 90 mins by microbeta scintillation counting method relative to control; assay type: cell-based; procedure, shortened: as §1
[27] = biological target: Histamine H4 receptor (Homo sapiens) (UniProt Q9H3N8); assay: Displacement of [3H]-histamine from human histamine H4 receptor stably expressed in HEKT cell membranes at 10 uM after 90 mins by microbeta scintillation counting method relative to control; procedure, shortened: as §1
Sequence of Histamine H4 receptor (Homo sapiens) (Q9H3N8 whole entry): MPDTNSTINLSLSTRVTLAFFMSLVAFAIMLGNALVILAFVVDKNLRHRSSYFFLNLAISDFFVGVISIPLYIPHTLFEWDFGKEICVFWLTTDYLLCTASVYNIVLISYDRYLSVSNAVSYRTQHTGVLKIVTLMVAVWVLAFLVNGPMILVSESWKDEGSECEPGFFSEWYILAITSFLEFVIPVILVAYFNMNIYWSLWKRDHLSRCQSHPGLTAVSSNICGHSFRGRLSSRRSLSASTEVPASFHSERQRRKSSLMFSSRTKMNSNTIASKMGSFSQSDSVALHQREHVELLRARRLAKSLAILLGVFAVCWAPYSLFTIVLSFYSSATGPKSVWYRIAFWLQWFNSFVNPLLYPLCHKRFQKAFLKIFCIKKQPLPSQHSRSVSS

Structure (SMILES)	inhibition [1]	pIC50 [2]	inhibition [3]	pKi [4]	inhibition [5]	pKi [6]	inhibition [7]	inhibition [8]	inhibition [9]	pIC50 [10]	inhibition [11]	pKi [12]	inhibition [13]	pKi [14]	inhibition [15]	inhibition [16]	pKi [17]	EC50 [18]	inhibition [20]	inhibition [22]	further results
COc1ccccc1N1CCC2(CCN(CCCSc3nnc(-c4ccccc4)n3C)CC2)CC1	< 50%	5.79	< 50%	7.03	< 50%	5.66	< 50%	< 50%	< 50%	7.38	< 50%	6.22	< 50%	8.10	< 50%	< 50%	5.89	Not Active	< 50%	< 50%	EC50 [19]: Not Active; EC50 [21]: Not Active; inhibition [23]: < 50%; pKi [24]: 5.66; inhibition [25]: < 50%; inhibition [26]: < 50%; inhibition [27]: < 50%
COc1ccccc1N1CCN(CCCSc2nnc(-c3ccccc3)n2C)CC1	< 50%	6.48	< 50%	8.22	< 50%	7.03	< 50%	< 50%	< 50%	8.06	< 50%	6.06	< 50%	7.40	< 50%	< 50%	9.05	Not Active	< 50%	< 50%	pEC50 ([19]; read-out: EC50): 6.78; pEC50 ([21]; read-out: EC50): 6.60; inhibition [23]: < 50%; pKi [24]: 7.31; inhibition [25]: < 50%; inhibition [26]: < 50%; inhibition [27]: < 50%
